Experimental data from ChEMBL document CHEMBL1125934, “Targeting 5'-deoxy-5'-(methylthio)adenosine phosphorylase by 5'-haloalkyl analogues of 5'-deoxy-5'-(methylthio)adenosine” (J Med Chem, 1991).

B1: S-methyl-5'-thioadenosine phosphorylase (Mus musculus), Q9CQ65 (protein)
chain: MASGSACTAVKIGIIGGTGLDDPEILEGRTEKYVDTPFGKPSDALILGKIKNVDCVLLARHGRQHTIMPSKVNYQANIWALKEEGCTHVIVTTACGSLREEIQPGDMVIIDQFIDRTSLRPQTFYDGSHCSARGVCHIPMAEPFCPKTREVLIETAKKLGLRCHSKGTIVTIEGPRFSSRAESLIFRTWGADVVNMTTVPEVVLAKEAGICYASIAMATDYDCWKEHEEAVSVDGVLKTMKENANKAKSLLLTTIPQIGSMEWSETLRNLKNMAQFSVLPPRH

Columns and labels:
[1] = biological target: T1, S-methyl-5'-thioadenosine phosphorylase (Mus musculus) (UniProt Q9CQ65); assay: The ability to act as substrates for MTA phosphorylase activity was determined by using a mouse liver enzyme preparation; assay type: functional, tissue-based; design: concentration or dose not given beside the values
T1 sequence (whole entry): B1 chain
Method in brief: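 Mouse liver MTA phosphorylase preparation, spectrophotometric assay. The analogue was used as substrate and the absorbance change at λ 305 was read after a 10-min incubation. Activity is expressed relative to MTA as control substrate. Duplicate samples, agreeing within 15%.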

[2] = system: L5178Y; assay: Effect of compound on spermidine(SPD) polyamine pool in L5178Y murine leukemia cells expressed in terms of nmol/10e6 cells; assay type: functional, Mus musculus
[3] = system: CCRF-CEM; assay: The concentration required to inhibit cell growth by 50% was measured on human CCRF-CEM cells (96h after exposure); assay type: functional, cell-based
Method in brief: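 CCRF-CEM cells grown in 10% horse serum, seeded at 0.3×10^5 cells/mL. Compounds were freshly dissolved in DMSO, diluted in serum-free medium, and tested at 0.1-1000 µM for 96 h (about 4 doublings). Cells were counted by Coulter counter and the concentration giving 50% growth inhibition determined.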

[4] = system: L1210; assay: Effect of compound on spermidine(SPD) polyamine pool in L1210 murine leukemia cells expressed in terms of nmol/10e6 cells; assay type: functional, Mus musculus
[5] = system: L1210; assay: Effect of compound on putrescine(PUT) polyamine pool in L1210 murine leukemia cells expressed in terms of nmol/10e6 cells; assay type: functional, Mus musculus
[6] = system: L5178Y; assay: Effect of compound on putrescine(PUT) polyamine pool in L5178Y murine leukemia cells expressed in terms of nmol/10e6 cells; assay type: functional, Mus musculus
[7] = system: L5178Y; assay: The concentration required to inhibit cell growth by 50% was measured on L5178Y Leukemic cell line of mouse(48h after exposure); assay type: functional, cell-based
Method in brief: (§1)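 Suspension cultures in RPMI 1640 with 10% Nu Serum, seeded at 0.3×10^5 cells/mL. Compounds were dissolved fresh in DMSO, diluted in serum-free medium, and tested at 0.1-1000 µM for 48 h (about 4 doublings). Cells were counted by Coulter counter and the 50% growth-inhibitory concentration determined.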

[8] = system: L1210; assay: The concentration required to inhibit cell growth by 50% was measured on L1210 Leukemic cell line of mouse(48h after exposure); assay type: functional, cell-based; conditions: L1210, 48 h; method in brief: as §1
[9] = system: L1210; assay: Effect of compound on spermine(SPM) polyamine pool in L1210 murine leukemia cells expressed in terms of nmol/10e6 cells; assay type: functional, Mus musculus
[10] = system: L5178Y; assay: Effect of compound on spermine(SPM) polyamine pool in L5178Y murine leukemia cells expressed in terms of nmol/10e6 cells; assay type: functional, Mus musculus
[11] = biological target: Adenosylhomocysteinase (Bos taurus) (UniProt Q3MHL4); assay: Percentage enzyme activity remaining was measured by the inhibition S-adenosyl-L-homocysteine hydrolase from bovine liver at 0.01 uM
Chain of Adenosylhomocysteinase (Bos taurus) (Q3MHL4 whole entry, looked up): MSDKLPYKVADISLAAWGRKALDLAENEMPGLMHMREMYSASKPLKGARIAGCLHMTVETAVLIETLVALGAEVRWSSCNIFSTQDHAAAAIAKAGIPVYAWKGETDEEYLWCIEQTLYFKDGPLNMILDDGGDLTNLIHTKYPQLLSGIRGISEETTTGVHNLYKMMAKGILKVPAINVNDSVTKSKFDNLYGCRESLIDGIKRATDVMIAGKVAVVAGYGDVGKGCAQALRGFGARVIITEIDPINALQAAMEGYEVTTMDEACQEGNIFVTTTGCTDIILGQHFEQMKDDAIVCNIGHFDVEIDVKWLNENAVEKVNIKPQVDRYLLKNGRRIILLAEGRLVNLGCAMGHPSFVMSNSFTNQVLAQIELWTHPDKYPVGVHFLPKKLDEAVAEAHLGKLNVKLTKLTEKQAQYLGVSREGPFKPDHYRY

[12] = system: MOLT-4; assay: The concentration required to inhibit cell growth by 50% was measured on human MOLT-4 cells (96h after exposure); assay type: functional, cell-based; conditions: MOLT-4, 96 h
Method in brief: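 MOLT-4 suspension culture in RPMI 1640 with 10% Nu Serum, seeded at 0.3×10^5 cells/mL. Compounds were freshly dissolved in DMSO, diluted in serum-free medium, and tested at 0.1-1000 µM for 96 h (about 4 doublings). Cells were counted electronically (Coulter) and the 50% growth-inhibitory concentration determined.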

[13] = biological target: T2, S-methyl-5'-thioadenosine phosphorylase (Mus musculus, UniProt Q9CQ65); assay: The inhibitory constant(Ki) for MTA phosphorylase activity was determined by using a mouse liver enzyme preparation
T2 sequence (Q9CQ65 whole entry): B1 chain
Method in brief: (§2)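 Mouse liver MTA phosphorylase preparation. Conversion of [methyl-³H]MTA to [methyl-³H]MTRP was measured in the presence of analogue. Ki was derived from Lineweaver-Burk plots. Duplicate samples, agreeing within 15%.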

[14] = system: L5178Y; assay: Effect of compound on putrescine(PUT) polyamine pool in L5178Y murine leukemia cells expressed as nmol/10e6 cells; assay type: functional, Mus musculus
[15] = compound: CSC[C@H]1O[C@@H](n2cnc3c(N)ncnc32)[C@H](O)[C@@H]1O; assay: The inhibitory constant for MTA phosphorylase activity was determined by using a mouse liver enzyme preparation; assay type: functional, tissue-based; method in brief: as §2

Row | Molecule | Control [1] [%] | Activity [2] | IC50 [3] [µM] | Activity [4] | Activity [5] | Activity [6] [nmol/10e6 cells] | IC50 [7] [µM] | IC50 [8] [µM] | Activity [9] | Activity [10] | Activity [11] [%] | IC50 [12] [µM] | Ki [13] [µM] | Activity [14] | Km [15] [µM]
1 | Nc1ncnc2c1ncn2C1O[C@H](CSCCBr)[C@@H](O)[C@H]1O (some centres not stated) | 38 |  |  |  |  |  |  |  |  |  |  |  |  |  | 
2 | Nc1ncnc2c1ncn2C1O[C@H](CSCCCl)[C@@H](O)[C@H]1O (some centres not stated) | 35 |  |  |  |  |  |  |  |  |  |  |  |  |  | 
3 | Nc1ncnc2c1ncn2C1O[C@H](CSCCF)[C@@H](O)[C@H]1O (some centres not stated) | 64 | 1.55 | 75 | 1.95 | 0.56 | 0.27 | 60 | 150 | 0.86 | 1.43 | 102 | 10 |  |  | 
4 | CCSC[C@H]1OC(n2cnc3c(N)ncnc32)[C@H](O)[C@@H]1O (some centres not stated) | 95 | 1.75 | 200 | 1.01 | 0.77 | 0.69 | 250 | 800 | 0.54 | 1.29 | 99 | 20 | 1.9 |  | 
5 | Nc1ncnc2c1ncn2C1O[C@H](CSCCCF)[C@@H](O)[C@H]1O (some centres not stated) | 66 | 1.79 | 160 | 0.99 | 0.34 | 0.36 | 600 | 600 | 0.44 | 1.07 | 97 | 25 | 4 |  | 
6 | CSC[C@H]1O[C@@H](n2cnc3c(N)ncnc32)[C@H](O)[C@@H]1O [METHYLTHIOADENOSINE] | 100 | 2.79 | 150 | 1.22 | 1.93 |  | 200 | 850 | 0.19 | 0.43 | 101 | 11 |  | 1.85 | 
7 | CCCSC[C@H]1OC(n2cnc3c(N)ncnc32)[C@H](O)[C@@H]1O (some centres not stated) | 102 | 1.18 | 160 | 0.57 | 0.26 | 0.25 | 500 | 1000 | 0.41 | 1 | 100 | 45 | 1.7 |  | 
8 | Nc1ncnc2c1ncn2C1O[C@H](CSCCO)[C@@H](O)[C@H]1O (some centres not stated) | 34 | 1.9 | 100 | 1.17 | 0.75 | 0.66 | 500 | 1000 | 0.58 | 1.5 |  | 40 |  |  | 
9 | B1 |  |  |  |  |  |  |  |  |  |  |  |  |  |  | 1.3
